Measured values taken from ChEMBL document CHEMBL4513216, “Probing the Open Global Health Chemical Diversity Library for Multistage-Active Starting Points for Next-Generation Antimalarials” (ACS Infect Dis, 2020).

Experiment: Toxicity liver stage against HepG2, at 10uM
Format: cell-based
Design: test concentration 10 uM, cell line HepG2-A16-CD81EGFP
Details: human, HepG2-A16-CD81EGFP cells; read-out: INHIBITION
In short: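 Uninfected HepG2-A16-CD81EGFP cells, 3 × 10^3 per well, 1536-well, plated on prespotted compound at 10 μM final, parasite-free screening media added to match infected plates; puromycin 10 μM positive, DMSO 0.5% negative; run in parallel with 48 h PbLuc assay at 37 °C, 5% CO2; viability by CellTiter-Glo luminescence, normalized to controls.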

| Structure (SMILES) | cytotoxicity at 10 µM [%] |
| --- | --- |
| CC(C)c1nc(CN(C)C(=O)CCc2ccc3c(c2)OCO3)cs1 | -15.8 |
| O=C(Nc1cc(C(F)(F)F)c[nH]c1=O)C1CCCO1 (stereo not drawn) | -0.37 |
| CN(C)c1ncnc2c1CCN(c1cccc(F)c1)CC2 | 18.5 |
| Cc1ccccc1CN1CCCN(S(=O)(=O)N(C)C2CCCCC2)CC1 | 11.5 |
| CC(=O)N1CCCC1c1nnc2n1CCCCC2 (stereo not drawn) | 4.31 |
| CC(NC(=O)c1ccoc1)C(=O)N(C)Cc1cccc(C(F)(F)F)c1 (stereo not drawn) | -13.6 |
| CC(C)(C)c1noc(CCC(=O)N2CCN(Cc3ccc(Cl)s3)CC2)n1 | 3.36 |
| Cc1nc(C)n(CC2CCCN2c2ccnc(-c3ccccc3)n2)n1 (stereo not drawn) | 9.69 |
| CCOCCNc1nc(-c2ccncc2)nc2c1CCNCC2 | -136 |
| CN1CCC(Cc2nc(-c3ccnn3C)n(Cc3ccccc3)n2)CC1 | 44.1 |
| O=C(CC1CCCC1)Nc1ccc(-n2cc(Cl)cn2)nc1 | -56.3 |
| CCN(CC1CCOC1)C(=O)Nc1ccc(N2CCCC2)nc1 (stereo not drawn) | -7.1 |
| O=C(NC[C@]1(O)CCN(Cc2ccsc2)C[C@H]1O)c1c[nH]cn1 | 0.514 |
| CCC=C(C)C(=O)NCc1ccc(OC)nc1 | -4.13 |
| COc1cc(CNC(=O)c2cc(S(C)(=O)=O)ccc2C)ccn1 | -1.65 |
| Fc1ccc(CN2CCC(c3n[nH]c4nccnc34)CC2)cc1F | -11.8 |
| NC(=O)CN1CCN(S(=O)(=O)N2CCCC2c2ccco2)CC1 (stereo not drawn) | -3.48 |
| CC(C)Cc1ncc2c(n1)CN(c1nc3ccccc3cc1CO)C2 | 1.18 |
| Cc1cc(C)nc(C2CCN(c3ccncn3)C2)n1 (stereo not drawn) | -0.419 |
| Cc1cnn(CCNCc2cccc(C#N)c2)c1 | -2.01 |
| CCC(C)(NCC(=O)OC)c1nccs1 (stereo not drawn) | -12.7 |
| Cc1nn(C)c(Cl)c1S(=O)(=O)N(CC(N)=O)CC(C)C | 8.18 |
| O=C(c1ccccn1)N1CCCC2(CCN(c3ccsc3)C2=O)C1 (stereo not drawn) | -136 |

| Structure (SMILES) | cytotoxicity at 10 µM [%] |
| --- | --- |
| CS(=O)(=O)N1CCCCC1c1ccc(Nc2cnccn2)nc1 (stereo not drawn) | 6.39 |
| COc1ccc2cnn(CC(=O)NC3CCCCC3)c(=O)c2c1OC | -2.49 |
| CN(C)c1ncc(CNS(=O)(=O)c2cccc3ccccc23)n1C | 8.32 |
| Cc1ccc(NCc2ccc(C#N)cc2)cc1-n1cnnn1 | -0.657 |
| CN(C)c1cncc(C2CCN(C(=O)CO)CC2)n1 | -1.37 |
| CCC(=O)Nc1ccc(C(C)NC(=O)COC)cc1 (stereo not drawn) | -145 |
| Cc1ccc(C2CN(C(=O)c3ccn(C)c(=O)c3)CCO2)nc1 (stereo not drawn) | -17 |
| COc1ccc(-n2ccnc2-c2cnc(N(C)C)nc2)cc1OC | -2.4 |
| COc1ccc2nc(C3CC3)cc(C(=O)NCc3ncnn3C)c2c1 | -8.06 |
| CCc1ocnc1C(=O)N1CCCC1c1noc(C(C)C)n1 (stereo not drawn) | -8.69 |
| O=c1cc(CSc2nnc[nH]2)nc2sc3c(n12)CCCC3 | -6.04 |
| CC(C)Cn1c2c(ccc1=O)CC(N)CC2 (stereo not drawn) | 8.03 |
| CNCc1n[nH]c(=O)n1CC1CCCCC1 | -46.5 |
| OCCn1nnnc1Cc1ccc(Br)cc1 | 1.54 |
| OCCc1cc(CC2(NCc3ccncc3)COC2)no1 | -3.56 |
| O=C(Cc1cccs1)N1Cc2nc(COCC3CC3)oc2C1 | 2.55 |
| Cc1nc(CC(=O)N2CCC(c3nn(C)c4ncccc34)CC2)cs1 | -18.9 |
| O=C(CN1C[C@H]2CC(OCc3ccccc3)C[C@H]2C1)N1CCOCC1 (stereo partly drawn) | -9.92 |
| COc1cc(CNC(=O)COC2CCCCC2)ccc1O | 6.81 |
| Cc1csc2c(C3CCN(CCCOc4ccccc4)CC3)nc(C)n12 | 1.63 |
| CC1CN(C)CCN1C(=O)COc1cccc(Oc2ccccn2)c1 (stereo not drawn) | 10.7 |
| CN(Cc1noc(C2CC2)n1)C1CCN(CCS(C)(=O)=O)C1 (stereo not drawn) | -14.9 |
| CCS(=O)(=O)NC[C@]12COC[C@H]1CN(Cc1cccnc1)C2 | 5.22 |

| Structure (SMILES) | cytotoxicity at 10 µM [%] |
| --- | --- |
| CCOc1ccc2[nH]c(=O)c(CN(C)CCc3cn[nH]c3)cc2c1 | 25.9 |
| COC(=O)C1=NOC(Cc2cc(OC)c3c(c2)OCO3)C1 (stereo not drawn) | 5.82 |
| Cc1ccc(CC(=O)Nc2ccc(CS(C)(=O)=O)c(F)c2)cc1 | -2.77 |
| CC(C)COC(C)C(=O)NCc1ccc(N(C)C)cc1 (stereo not drawn) | 2.53 |
| CCC(CO)N(Cc1cccs1)C(=O)CNS(=O)(=O)c1cccs1 (stereo not drawn) | 4.98 |
| CCc1nc(C)c(CN2CCOC(Cc3cccc4ccccc34)C2)[nH]1 (stereo not drawn) | -5.54 |
| CC(C)c1n[nH]c(C2CN(C(=O)c3cccc4cn[nH]c34)CCO2)n1 (stereo not drawn) | -5.31 |
| c1coc(CN2CC[C@@H]3O[C@@H](COCc4ccncc4)CC[C@@H]32)c1 | -155 |
| Cc1cnn(CC2CN(Cc3nc4ccccc4o3)CCO2)c1 (stereo not drawn) | -3.49 |
| O=C(NCCCn1ccnc1)NCC(c1ccco1)N1CCCC1 (stereo not drawn) | -8.86 |
| CCC[C@H]1CN(S(=O)(=O)c2cc(C)ccc2F)C[C@@H]1N | 2.33 |
| O=C1CC(c2ccncc2)C2(CCN(CC3CC3)CC2)N1 (stereo not drawn) | 11.3 |
| COCCC(=O)N1CCC2(COCc3cnc(N(C)C)nc32)C1 (stereo not drawn) | -64.8 |
| CC1COCCN1Cc1nc(-c2cccc(Br)c2)no1 (stereo not drawn) | -3.04 |
| CN(C)Cc1cc(=O)n2c(n1)CN(CC1CC1)CCC2 | 5.71 |
| COc1ccccc1-c1cc(NC(=O)CCS(=O)(=O)C2CCCC2)[nH]n1 | -123 |
| Fc1cnc(N2CCCC3(CCN(Cc4ccsc4)C3)C2)nc1 (stereo not drawn) | -2.83 |
| CCC(O)CN(Cc1cccc(C(=O)N(C)C)c1)c1ccccc1 (stereo not drawn) | 0.503 |
| Cc1ncsc1C(=O)N(Cc1ccccn1)C1CC1 | -11.2 |
| Cc1cc(C(F)(F)F)cc(N2CCC3(CCC(=O)N(CCO)C3)CC2)n1 | 8.09 |
| Cc1nc(CN2CCN(c3cncc(Cl)n3)CC2)no1 | 6.45 |
| O=C(Nc1nnc(C(F)F)s1)N[C@H](CCO)c1ccccc1 | 1.88 |
| CC(NCc1ccccc1Cl)c1ccc2[nH]c(=O)[nH]c2c1 (stereo not drawn) | -9.7 |

| Structure (SMILES) | cytotoxicity at 10 µM [%] |
| --- | --- |
| Cc1cccc(-c2ccc(C(=O)NCC3CCCO3)c(=O)[nH]2)c1 (stereo not drawn) | -7.36 |
| CCC(=O)N(C)C1CCN(Cc2ncc(C)c(OC)c2C)CC1 | -9.86 |
| COCc1cncc2c1CCN(C(=O)c1ccsc1)C2 | 2.43 |
| Cc1cc(C)n(CC2CN(CC(=O)N3CCNC3=O)CCO2)n1 (stereo not drawn) | -2.38 |
| CCN(CC)[C@@H]1CN(Cc2nccn2C)[C@@H]2CCCO[C@H]12 | 4.92 |
| Cn1nc(C2CCCN(Cc3ccccc3)C2)c2nccnc21 (stereo not drawn) | -9.05 |
| O=C(c1ccncc1)N(CCO)Cc1cc(Br)ccc1F | 10.2 |
| CCOCC(=O)NCCCn1ccnc1-c1ccccc1 | -1.11 |
| CC(CC(=O)N1CCCN(Cc2cscn2)CC1)n1cccc1 (stereo not drawn) | -8.01 |
| CCN(Cc1ccccc1)C1CCN(c2cc(C)nn2C)C1=O (stereo not drawn) | -3.03 |
| CC(=O)NCC(=O)N1CCOCC(Cc2ccc3c(ccn3C)c2)C1 (stereo not drawn) | 1.89 |
| O=C(N1CCCCC1)N1CCN(c2ccc(Cl)nn2)C(=O)C1 | 8.24 |
| Cc1cc(C)n(CC2CCCN2CCS(C)(=O)=O)n1 (stereo not drawn) | -3.95 |
| Cc1ccc(NC2CCN(C(=O)Cc3ccc(C#N)cc3)CC2)nn1 | -6.83 |
| FC(F)(F)c1cccc(N2CCC(NCc3cccnc3)CC2)c1 | -64.5 |
| COC1CCN(CCNc2ncc(Br)cc2C)CC1 | -13.9 |
| CC(C)c1cc(C(=O)N2CCC3(CCc4ccccc4C(=O)N3)C2)no1 (stereo not drawn) | 6.83 |
| Cc1nc2c(c(NCc3ccccc3)n1)CCN(C(=O)NC(C)C)CC2 | 28.7 |
| O=C(c1cccnc1)N1CCC2(CC1)CCN(c1ccsc1)C2=O | 6.84 |
| O=C(Nc1ccc(F)cc1)N1CCN(Cc2noc(C3CC3)n2)CC1 | -18.1 |
| CC(C)c1cc(NC(=O)CN2CCNC(=O)C2)on1 | -11.6 |
| O=C(CCc1ccccn1)N1CCSC2(CCCCC2)C1 | 0.547 |
| FC(F)CN1CCC(NCCc2ccc(-n3cccn3)cc2)CC1 | 14.5 |

| Structure (SMILES) | cytotoxicity at 10 µM [%] |
| --- | --- |
| O=C(O)c1nnn(Cc2ccc(F)cc2)c1-c1cccnc1 | -6.21 |
| CCOCC1CN(C(=O)c2ccnnc2)Cc2cnn(CC)c21 (stereo not drawn) | -77.8 |
| O=C(NCCN1CCc2ccccc21)c1cc(-c2ccc(O)cc2)n[nH]1 | 1.91 |
| Cn1nccc1CNC(=O)CCn1nc(C(F)(F)F)cc1C1CC1 | -8.74 |
| CN(C)C(=O)c1cccnc1SCc1ccccc1C#N | 2.02 |
| COCCn1ccnc1CN1CCc2[nH]cnc2C1c1cnn(C)c1C (stereo not drawn) | -2.77 |
| Cc1nn(C)cc1-c1cc(C(=O)NCC(C)(C)c2ccccc2F)n[nH]1 | 6.82 |
| CC(=O)N1CCN(C(=O)CN2CCCC2Cn2nc(C)cc2C)CC1 (stereo not drawn) | -12.2 |
| CCc1cnc(COc2ccc(OC3CCCCNC3=O)cc2)o1 (stereo not drawn) | 0.318 |
| CCN1CCN(c2ccc(CNC(=O)Cc3c(C)noc3C)cn2)CC1 | -12.2 |
| Cc1cc(=O)n(C)cc1NC(=O)Cc1cccc(Cl)c1 | -12.8 |
| COCCCNC(=O)Cc1nc(-c2ccncc2)n[nH]1 | -9.72 |
| CSCCC(NC(=O)c1nc(SC)ncc1Cl)C(=O)O (stereo not drawn) | -8.77 |
| COCCN1C[C@@H](C)[C@@]2(COCCN(C(=O)c3cccc(C)n3)C2)C1 | 7.13 |
| O=C(NCc1cncc2c1CCN(C1CCOCC1)C2)c1ccno1 | -2.67 |
| Cc1ccc(CN(C)c2cc(N3CCCC3CO)ncn2)s1 (stereo not drawn) | 5.6 |
| Cc1nc(CN2CCCN(Cc3nc4ccccc4o3)CC2)no1 | 12.3 |
| CCC(NC(=O)NCc1cccc(N(C)C)n1)c1nccs1 (stereo not drawn) | 23.3 |
| CN(Cc1ccc(-n2cccn2)cc1)Cc1cnc(N(C)C)nc1 | -1.28 |
| CCc1nc(C2CCCN2C(=O)c2ccc3c(c2)nc(C)n3C)no1 (stereo not drawn) | 3.54 |
| c1cnc2[nH]c(C3CCCC3)c(CN3CCCCC3)c2c1 | -26.9 |
